ChEMBL document CHEMBL4330087, “Synthesis, antimicrobial activity, attenuation of aminoglycoside resistance in MRSA, and ribosomal A-site binding of pyrene-neomycin conjugates” (Eur J Med Chem, 2019)
Calls of active or inactive are those of the source. The calls are words filed in the database; no cut-off is given here.

Columns and labels:
[1] = test system: Staphylococcus aureus; assay: Antibacterial activity against NEO-sensitive Staphylococcus aureus harboring NorA mutant at 6.25 uM after 15 to 20 hrs by CLSI protocol based microdilution assay relative to control; format: functional
Procedure, shortened: (§1)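 Exponential-phase cultures were exposed to 6.25 μM compound in duplicate with neomycin as reference, at 37 °C in a humidified incubator for 15-20 h. Broth and culture controls received sterile water with 1% DMSO. Percent growth inhibition was calculated against the growth and background controls.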

[2] = test system: Staphylococcus aureus; assay: Antibacterial activity against methicillin-resistant Staphylococcus aureus SU-5 at 6.25 uM after 15 to 20 hrs by CLSI protocol based microdilution assay relative to control; format: functional; procedure, shortened: as §1
[3] = test system: Ribosomal RNA A-site; assay: Displacement of F-NEO from Escherichia coli rRNA-A site after 10 to 20 mins by fluorescence assay relative to NEO; format: nucleic-acid assay; design: concentration or dose not given beside the values
Procedure, shortened: (§2)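 100 nM F-NEO:A-site complex in 10 mM HEPES, 50 mM NaCl, 0.04 mM EDTA, pH 7.0, mixed with ligand and incubated 10-20 min at room temperature. Fluorescence read at ex 485/em 525 nm, in duplicate. Percent binding was computed from the intensities of ligand-treated complex, complex without ligand, and complex with neomycin.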

[4] = test system: Staphylococcus aureus; assay: Antibacterial activity against methicillin-resistant Staphylococcus aureus A960649 at 6.25 uM after 15 to 20 hrs by CLSI protocol based microdilution assay relative to control; format: functional; procedure, shortened: as §1
[5] = target: Ribosomal RNA A-site; assay: Displacement of F-NEO from human mitochondrial rRNA-A site after 10 to 20 mins by fluorescence assay; format: nucleic-acid assay
Procedure, shortened: (§3)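 A 100 nM F-NEO:A-site RNA complex in 10 mM HEPES, 50 mM NaCl, 0.04 mM EDTA, pH 7.0 was titrated with 2-fold dilutions of ligand from 20 to 0.009 μM, or from 60 or 40 μM for weaker ligands. Incubated 10-20 min at room temperature, fluorescence read at ex 485/em 525 nm. IC50 from dose-response curve fit.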

[6] = test system: Staphylococcus aureus; assay: Antibacterial activity against methicillin-resistant Staphylococcus aureus M0602 at 6.25 uM after 15 to 20 hrs by CLSI protocol based microdilution assay relative to control; format: functional; procedure, shortened: as §1
[7] = test system: Enterococcus faecium; assay: Antibacterial activity against NEO-intermediate sensitive Enterococcus faecium BM4105-RF at 6.25 uM after 15 to 20 hrs by CLSI protocol based microdilution assay relative to control; format: functional
Procedure, shortened: (§4)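 Single-concentration screen at 6.25 μM against exponential-phase cultures, in duplicate, with NEO as reference. Enterococcus was grown in BHI broth, M. smegmatis in TS broth with 0.05% Tween 80, and all other strains in TS broth. The 1% DMSO water vehicle was added to broth (background) and culture (growth control). Incubation was 37 °C, humidified, 15-20 h. Result is percent growth inhibition.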

[8] = test system: Enterococcus faecalis; assay: Antibacterial activity against NEO-intermediate sensitive Enterococcus faecalis ATCC 29212 at 6.25 uM after 15 to 20 hrs by CLSI protocol based microdilution assay relative to control; format: functional; procedure, shortened: as §4
[9] = target: Ribosomal RNA A-site; assay: Displacement of F-NEO from human cytosolic rRNA-A site after 10 to 20 mins by fluorescence assay; format: nucleic-acid assay; procedure, shortened: as §3
[10] = test system: Klebsiella pneumoniae; assay: Antibacterial activity against Klebsiella pneumoniae NR-151410 at 6.25 uM after 15 to 20 hrs by CLSI protocol based microdilution assay relative to control; format: functional; procedure, shortened: as §4
[11] = test system: Ribosomal RNA A-site; assay: Displacement of F-NEO from Escherichia coli rRNA-A site after 10 to 20 mins by fluorescence assay; format: nucleic-acid assay; procedure, shortened: as §3
[12] = test system: Staphylococcus aureus; assay: Antibacterial activity against methicillin-resistant Staphylococcus aureus 33591 at 6.25 uM after 15 to 20 hrs by CLSI protocol based microdilution assay relative to control; format: functional; procedure, shortened: as §1
[13] = test system: Klebsiella oxytoca; assay: Antibacterial activity against NEO-sensitive Klebsiella oxytoca HM-625 at 6.25 uM after 15 to 20 hrs by CLSI protocol based microdilution assay relative to control; format: functional; procedure, shortened: as §4
[14] = test system: Escherichia coli; assay: Antibacterial activity against NEO-sensitive Escherichia coli harboring TolC mutant at 6.25 uM after 15 to 20 hrs by CLSI protocol based microdilution assay relative to control; format: functional; procedure, shortened: as §1
[15] = Inhibition of APH(3')-1a (unknown origin)
[16] = test system: Listeria monocytogenes; assay: Antibacterial activity against NEO-sensitive Listeria monocytogenes ATCC 19115 at 6.25 uM after 15 to 20 hrs by CLSI protocol based microdilution assay relative to control; format: functional; procedure, shortened: as §4
[17] = Inhibition of Eis (unknown origin)
[18] = test system: Bacillus anthracis; assay: Antibacterial activity against NEO-sensitive Bacillus anthracis BA852 at 6.25 uM after 15 to 20 hrs by CLSI protocol based microdilution assay relative to control; format: functional; procedure, shortened: as §1
[19] = test system: Streptococcus pyogenes; assay: Antibacterial activity against NEO-resistant Streptococcus pyogenes C203 at 6.25 uM after 15 to 20 hrs by CLSI protocol based microdilution assay relative to control; format: functional; procedure, shortened: as §1
[20] = test system: Ribosomal RNA A-site; assay: Displacement of F-NEO from human mitochondrial rRNA-A site after 10 to 20 mins by fluorescence assay relative to NEO; format: nucleic-acid assay; design: concentration or dose not given beside the values; procedure, shortened: as §2
[21] = Inhibition of AAC(2')-1c (unknown origin)
[22] = test system: Acinetobacter baumannii; assay: Antibacterial activity against NEO-sensitive Acinetobacter baumannii ATCC 19606 at 6.25 uM after 15 to 20 hrs by CLSI protocol based microdilution assay relative to control; format: functional, ATCC 19606 = CIP 70.34 = JCM 6841; procedure, shortened: as §4
[23] = test system: Staphylococcus aureus; assay: Antibacterial activity against NEO-sensitive Staphylococcus aureus 25923 at 6.25 uM after 15 to 20 hrs by CLSI protocol based microdilution assay relative to control; format: functional; procedure, shortened: as §4
[24] = Displacement of F-NEO from human mitochondrial rRNA-A site C1410U mutant after 10 to 20 mins by fluorescence assay; procedure, shortened: as §3
[25] = test system: Mycolicibacterium smegmatis; assay: Antibacterial activity against NEO-sensitive Mycobacterium smegmatis at 6.25 uM after 15 to 20 hrs by CLSI protocol based microdilution assay relative to control; format: functional; procedure, shortened: as §4
[26] = Inhibition of AAC(6')-1e (unknown origin)
[27] = species on record: Homo sapiens; assay: Displacement of F-NEO from human mitochondrial rRNA-A site A1490G mutant after 10 to 20 mins by fluorescence assay relative to NEO; procedure, shortened: as §2
[28] = test system: Staphylococcus epidermidis; assay: Antibacterial activity against NEO-sensitive Staphylococcus epidermidis 12384 at 6.25 uM after 15 to 20 hrs by CLSI protocol based microdilution assay relative to control; format: functional; procedure, shortened: as §4
[29] = test system: Ribosomal RNA A-site; assay: Displacement of F-NEO from human cytosolic rRNA-A site after 10 to 20 mins by fluorescence assay relative to NEO; format: nucleic-acid assay; design: concentration or dose not given beside the values; procedure, shortened: as §2
[30] = Inhibition of APH(2\")-1a (unknown origin)
[31] = test system: Pseudomonas aeruginosa; assay: Antibacterial activity against NEO-resistant Pseudomonas aeruginosa 27853 at 6.25 uM after 15 to 20 hrs by CLSI protocol based microdilution assay relative to control; format: functional; procedure, shortened: as §1
[32] = species on record: Homo sapiens; assay: Displacement of F-NEO from human mitochondrial rRNA-A site C1410U mutant after 10 to 20 mins by fluorescence assay relative to NEO; design: concentration or dose not given beside the values; procedure, shortened: as §2
[33] = Inhibition of AAC(3)-4 (unknown origin)

Row | SMILES | Activity [1] | Activity [2] | inhibition [3] | Activity [4] | IC50 [5] | Activity [6] | Activity [7] | Activity [8] | IC50 [9] | Activity [10] | IC50 [11] | Activity [12] | Activity [13] | Activity [14] | inhibition [15] | Activity [16] | inhibition [17] | Activity [18] | Activity [19] | inhibition [20] | other results
1 | NC[C@@H]1O[C@H](O[C@H]2[C@@H](O)[C@H](O[C@@H]3[C@@H](O)[C@H](N)C[C@H](N)[C@H]3O[C@H]3O[C@H](CN)[C@@H](O)[C@H](O)[C@H]3N)O[C@@H]2CSCCNC(=S)NCCCCCCNC(=O)CCCc2ccc3ccc4cccc5ccc2c3c45)[C@H](N)[C@@H](O)[C@@H]1O | 100% | 0% | 64% | 87% | 0.235 µM | 0% | 18% | 51% | 0.252 µM | 33% | 0.254 µM | 47% | 21% | 100% | Active | 91% | Active | 100% | inactive | 70% | inhibition [21]: Active; Activity [22]: 8%; Activity [23]: 98%; IC50 [24]: 0.18 µM; Activity [25]: 61%; inhibition [26]: Active; inhibition [27]: 58%; Activity [28]: 80%; inhibition [29]: 75%; inhibition [30]: Active; Activity [31]: 14%; inhibition [32]: 91%; inhibition [33]: Active
2 | NC[C@@H]1O[C@H](O[C@H]2[C@@H](O)[C@H](O[C@@H]3[C@@H](O)[C@H](N)C[C@H](N)[C@H]3O[C@H]3O[C@H](CN)[C@@H](O)[C@H](O)[C@H]3N)O[C@@H]2CNC(=O)Cc2ccc3ccc4cccc5ccc2c3c45)[C@H](N)[C@@H](O)[C@@H]1O | inactive | inactive | 33% | 15% | 0.339 µM | inactive | 0% | 12% | 0.375 µM | 10% | 0.303 µM | 27% | 5% | inactive | Active | inactive | Active | inactive | inactive | 47% | inhibition [21]: Active; Activity [22]: 6%; Activity [23]: 30%; IC50 [24]: 0.274 µM; Activity [25]: 38%; inhibition [26]: Active; inhibition [27]: 22%; Activity [28]: 15%; inhibition [29]: 38%; inhibition [30]: Active; Activity [31]: 19%; inhibition [32]: 73%; inhibition [33]: Active
3 | NC[C@@H]1O[C@H](O[C@H]2[C@@H](O)[C@H](O[C@@H]3[C@@H](O)[C@H](N)C[C@H](N)[C@H]3O[C@H]3O[C@H](CN)[C@@H](O)[C@H](O)[C@H]3N)O[C@@H]2CSCCNC(=O)CCCc2ccc3ccc4cccc5ccc2c3c45)[C@H](N)[C@@H](O)[C@@H]1O | 53% | 34% | 78% | 30% | 0.168 µM | 32% | 0% | 18% | 0.175 µM | 20% | 0.148 µM | 20% | 13% | 100% | inactive | 49% | inactive | 100% | 20% | 74% | inhibition [21]: inactive; Activity [22]: 10%; Activity [23]: 36%; IC50 [24]: 0.126 µM; Activity [25]: 41%; inhibition [26]: inactive; inhibition [27]: 58%; Activity [28]: 82%; inhibition [29]: 66%; inhibition [30]: inactive; Activity [31]: 7%; inhibition [32]: 92%; inhibition [33]: inactive
